Source: ChEMBL document CHEMBL1158343, “Synthesis, antimicrobial and antiviral evaluation of substituted imidazole derivatives” (Eur J Med Chem, 2009)
Converted amounts (≈) assume the structure as drawn.

Key:
Human alphaherpesvirus 1 [1] = assay: Antiviral activity against HSV1 KOS infected in human HEL cells assessed as reduction in virus-induced cytopathogenicity after 3 days; type: functional, organism-based; conditions: Human alphaherpesvirus 1, KOS, 72 h
Staphylococcus aureus = assay: Antimicrobial activity against Staphylococcus aureus after 24 hrs by tube dilution method; type: functional
In short: (§1)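 Tube dilution in DMSO (stock 100 mg/ml) with serial dilutions; incubation 37 °C for 48 h for C. albicans (other organisms' times truncated in text). MIC read as lowest concentration inhibiting visible growth. Norfloxacin (bacteria) and fluconazole (fungi) as reference drugs.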

[2] = Cytotoxicity against human HeLa cells assessed as alteration in cell morphology; type: cell-based
In short: (§2)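 Uninfected cell cultures tested in parallel with the CPE-reduction antiviral assay; cells grown to confluency, then serial compound dilutions added and incubated at 37 °C (3 days in the parallel antiviral set-up). Read-out is microscopic examination of morphology; value is the minimum cytotoxic concentration, the lowest causing a microscopically detectable alteration of normal cell morphology.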

Human alphaherpesvirus 2 = assay: Antiviral activity against HSV2 G infected in human HEL cells assessed as reduction in virus-induced cytopathogenicity after 3 days; type: functional, organism-based; conditions: Human alphaherpesvirus 2, strain G, 72 h
[3] = Cytotoxicity against african green monkey Vero cells assessed as alteration in cell morphology; type: cell-based; conditions: chlorocebus sabaeus; in short: as §2
Candida albicans = assay: Antimicrobial activity against Candida albicans after 48 hrs by tube dilution method; type: functional; in short: as §1
[4] = tested on: Vesicular stomatitis virus; assay: Antiviral activity against VSV infected in human HEL cells assessed as reduction in virus-induced cytopathogenicity after 3 days; type: functional, organism-based; conditions: 72 h
Escherichia coli = assay: Antimicrobial activity against Escherichia coli after 24 hrs by tube dilution method; type: functional; in short: as §1
Human alphaherpesvirus 1 [5] = assay: Antiviral activity against thymidine kinase-deficient acyclovir-resistant HSV1 KOS infected in human HEL cells assessed as reduction in virus-induced cytopathogenicity after 3 days; type: functional, organism-based; conditions: Human alphaherpesvirus 1, KOS, 72 h
Sindbis virus = assay: Antiviral activity against Sindbis virus infected in african green monkey Vero cells assessed as reduction in virus-induced cytopathogenicity after 3 days; type: functional, organism-based; conditions: 72 h
Coxsackievirus B4 [6] = assay: Antiviral activity against Coxsackievirus B4 infected in human HeLa cells assessed as reduction in virus-induced cytopathogenicity after 3 days; type: functional, organism-based; conditions: Enterovirus B, 72 h
Bacillus subtilis = assay: Antimicrobial activity against Bacillus subtilis after 24 hrs by tube dilution method; type: functional; in short: as §1
Human respirovirus 3 = assay: Antiviral activity against Parainfluenza-3 virus infected in african green monkey Vero cells assessed as reduction in virus-induced cytopathogenicity after 3 days; type: functional, organism-based; conditions: Human respirovirus 3, Vero, 72 h
[7] = tested on: Vesicular stomatitis virus; assay: Antiviral activity against VSV infected in human HeLa cells assessed as reduction in virus-induced cytopathogenicity after 3 days; type: functional, organism-based; conditions: 72 h
[8] = tested on: Respiratory syncytial virus; assay: Antiviral activity against RSV infected in human HeLa cells assessed as reduction in virus-induced cytopathogenicity after 3 days; type: functional, organism-based; conditions: 72 h
Coxsackievirus B4 [9] = assay: Antiviral activity against Coxsackievirus B4 infected in african green monkey Vero cells assessed as reduction in virus-induced cytopathogenicity after 3 days; type: functional, organism-based; conditions: Enterovirus B, 72 h
Aspergillus niger = assay: Antimicrobial activity against Aspergillus niger after 7 days by tube dilution method; type: functional; conditions: 168 h; in short: as §1
[10] = tested on: Mammalian orthoreovirus 1; assay: Antiviral activity against Reovirus 1 infected in african green monkey Vero cells assessed as reduction in virus-induced cytopathogenicity after 3 days; type: functional, organism-based; conditions: Mammalian orthoreovirus 1, Vero, 72 h
[11] = Cytotoxicity against human HEL cells assessed as alteration in cell morphology; type: cell-based; in short: as §2
Punta Toro virus = assay: Antiviral activity against Punta Toro virus infected in african green monkey Vero cells assessed as reduction in virus-induced cytopathogenicity after 3 days; type: functional, organism-based; conditions: 72 h

| Structure (SMILES) | EC50 (Human alphaherpesvirus 1 [1]) [mg/L] | MBC (Staphylococcus aureus) [µM] | MIC (Staphylococcus aureus) [µM] | MCC [2] [µg/mL] | EC50 (Human alphaherpesvirus 2) [mg/L] | MCC [3] [µg/mL] | MFC (Candida albicans) [µM] | MIC (Candida albicans) [µM] | EC50 [4] [mg/L] | MBC (Escherichia coli) [µM] | MIC (Escherichia coli) [µM] | EC50 (Human alphaherpesvirus 1 [5]) [mg/L] | EC50 (Sindbis virus) [mg/L] | EC50 (Coxsackievirus B4 [6]) [mg/L] | MBC (Bacillus subtilis) [µM] | MIC (Bacillus subtilis) [µM] | EC50 (Human respirovirus 3) [mg/L] | EC50 [7] [mg/L] | EC50 [8] [mg/L] | EC50 (Coxsackievirus B4 [9]) [mg/L] | also measured |
| --- | --- | --- | --- | --- | --- | --- | --- | --- | --- | --- | --- | --- | --- | --- | --- | --- | --- | --- | --- | --- | --- |
| O=C(c1ccc([N+](=O)[O-])cc1)n1ccnc1-c1ccc(Cl)cc1 | > 100 | 152 (≈ 49.8 µg/mL) | 38 (≈ 12.5 µg/mL) | > 100 | > 100 | > 100 | 152 (≈ 49.8 µg/mL) | 19 (≈ 6.23 µg/mL) | > 100 | 305 (≈ 100 µg/mL) | 38 (≈ 12.5 µg/mL) | > 100 | > 100 | 45 (≈ 137 µM) | 305 (≈ 100 µg/mL) | 19 (≈ 6.23 µg/mL) | > 100 | > 100 | > 100 | > 100 | MFC (Aspergillus niger): 76 µM (≈ 24.9 µg/mL); MIC (Aspergillus niger): 4 µM (≈ 1.31 µg/mL); EC50 [10]: > 100 mg/L; MCC [11]: > 100 µg/mL; EC50 (Punta Toro virus): > 100 mg/L |
| O=C(c1ccc([N+](=O)[O-])cc1)n1ccnc1-c1ccccc1[N+](=O)[O-] | > 100 | 295 (≈ 99.8 µg/mL) | 36 (≈ 12.2 µg/mL) | > 100 | > 100 | > 100 | 295 (≈ 99.8 µg/mL) | 36 (≈ 12.2 µg/mL) | > 100 | 295 (≈ 99.8 µg/mL) | 36 (≈ 12.2 µg/mL) | > 100 | > 100 | > 100 | 295 (≈ 99.8 µg/mL) | 36 (≈ 12.2 µg/mL) | > 100 | > 100 | > 100 | > 100 | MFC (Aspergillus niger): 73 µM (≈ 24.7 µg/mL); MIC (Aspergillus niger): 4 µM (≈ 1.35 µg/mL); EC50 [10]: > 100 mg/L; MCC [11]: > 100 µg/mL; EC50 (Punta Toro virus): > 100 mg/L |
| COc1ccc(-c2nccn2C(=O)c2ccc([N+](=O)[O-])cc2)cc1 | > 100 | 18 (≈ 5.82 µg/mL) | 2 (≈ 0.647 µg/mL) | > 100 | > 100 | > 100 | 147 (≈ 47.5 µg/mL) | 18 (≈ 5.82 µg/mL) | > 100 | 147 (≈ 47.5 µg/mL) | 18 (≈ 5.82 µg/mL) | > 100 | > 100 | > 100 | 18 (≈ 5.82 µg/mL) | 2 (≈ 0.647 µg/mL) | > 100 | > 100 | > 100 | > 100 | MFC (Aspergillus niger): 147 µM (≈ 47.5 µg/mL); MIC (Aspergillus niger): 9 µM (≈ 2.91 µg/mL); EC50 [10]: > 100 mg/L; MCC [11]: > 100 µg/mL; EC50 (Punta Toro virus): > 100 mg/L |
| O=C(c1ccc([N+](=O)[O-])cc1)n1ccnc1-c1ccc([N+](=O)[O-])cc1 | 59 (≈ 174 µM) | 295 (≈ 99.8 µg/mL) | 73 (≈ 24.7 µg/mL) | 100 | 50 (≈ 148 µM) | > 100 | 147 (≈ 49.7 µg/mL) | 18 (≈ 6.09 µg/mL) | > 100 | 295 (≈ 99.8 µg/mL) | 73 (≈ 24.7 µg/mL) | 45 (≈ 133 µM) | > 100 | > 20 | 295 (≈ 99.8 µg/mL) | 36 (≈ 12.2 µg/mL) | > 100 | > 20 | > 20 | > 100 | MFC (Aspergillus niger): 147 µM (≈ 49.7 µg/mL); MIC (Aspergillus niger): 18 µM (≈ 6.09 µg/mL); EC50 [10]: > 100 mg/L; MCC [11]: > 100 µg/mL; EC50 (Punta Toro virus): > 100 mg/L |
| O=C(c1ccc([N+](=O)[O-])cc1)n1ccnc1-c1cccc(Cl)c1 | > 100 | 305 (≈ 100 µg/mL) | 38 (≈ 12.5 µg/mL) | > 100 | > 100 | > 100 | 304 (≈ 99.6 µg/mL) | 38 (≈ 12.5 µg/mL) | > 100 | 305 (≈ 100 µg/mL) | 38 (≈ 12.5 µg/mL) | > 100 | > 100 | > 100 | 305 (≈ 100 µg/mL) | 38 (≈ 12.5 µg/mL) | > 100 | > 100 | > 100 | > 100 | MFC (Aspergillus niger): 152 µM (≈ 49.8 µg/mL); MIC (Aspergillus niger): 19 µM (≈ 6.23 µg/mL); EC50 [10]: > 100 mg/L; MCC [11]: > 100 µg/mL; EC50 (Punta Toro virus): > 100 mg/L |
| O=C(c1ccc([N+](=O)[O-])cc1)n1ccnc1-c1ccccc1Cl | > 100 | 19 (≈ 6.23 µg/mL) | 2 (≈ 0.655 µg/mL) | > 100 | > 100 | > 100 | 152 (≈ 49.8 µg/mL) | 38 (≈ 12.5 µg/mL) | > 100 | 19 (≈ 6.23 µg/mL) | 2 (≈ 0.655 µg/mL) | > 100 | > 100 | > 100 | 19 (≈ 6.23 µg/mL) | 2 (≈ 0.655 µg/mL) | > 100 | > 100 | > 100 | > 100 | MFC (Aspergillus niger): 76 µM (≈ 24.9 µg/mL); MIC (Aspergillus niger): 9 µM (≈ 2.95 µg/mL); EC50 [10]: > 100 mg/L; MCC [11]: > 100 µg/mL; EC50 (Punta Toro virus): > 100 mg/L |
| O=C(c1ccccc1Br)n1ccnc1-c1ccc([N+](=O)[O-])cc1 | > 100 | 16 (≈ 5.95 µg/mL) | 2 (≈ 0.744 µg/mL) | > 100 | > 100 | > 100 | 134 (≈ 49.9 µg/mL) | 16 (≈ 5.95 µg/mL) | > 100 | 33 (≈ 12.3 µg/mL) | 4 (≈ 1.49 µg/mL) | > 100 | > 100 | > 100 | 33 (≈ 12.3 µg/mL) | 4 (≈ 1.49 µg/mL) | > 100 | > 100 | > 100 | > 100 | MFC (Aspergillus niger): 67 µM (≈ 24.9 µg/mL); MIC (Aspergillus niger): 4 µM (≈ 1.49 µg/mL); EC50 [10]: > 100 mg/L; MCC [11]: > 100 µg/mL; EC50 (Punta Toro virus): > 100 mg/L |
| COc1ccc(-c2nccn2C(=O)c2ccccc2Br)cc1 | > 100 | 134 (≈ 47.9 µg/mL) | 16 (≈ 5.72 µg/mL) | > 100 | > 100 | > 100 | 134 (≈ 47.9 µg/mL) | 16 (≈ 5.72 µg/mL) | > 100 | 628 (≈ 224 µg/mL) | 33 (≈ 11.8 µg/mL) | > 100 | > 100 | > 100 | 628 (≈ 224 µg/mL) | 16 (≈ 5.72 µg/mL) | > 100 | > 100 | > 100 | > 100 | MFC (Aspergillus niger): 134 µM (≈ 47.9 µg/mL); MIC (Aspergillus niger): 16 µM (≈ 5.72 µg/mL); EC50 [10]: > 100 mg/L; MCC [11]: > 100 µg/mL; EC50 (Punta Toro virus): > 100 mg/L |
| O=C(c1ccc([N+](=O)[O-])cc1)n1ccnc1-c1cccc([N+](=O)[O-])c1 | > 100 | 147 (≈ 49.7 µg/mL) | 18 (≈ 6.09 µg/mL) | > 100 | > 100 | > 100 | 295 (≈ 99.8 µg/mL) | 18 (≈ 6.09 µg/mL) | > 100 | 36 (≈ 12.2 µg/mL) | 9 (≈ 3.04 µg/mL) | > 100 | > 100 | > 100 | 295 (≈ 99.8 µg/mL) | 36 (≈ 12.2 µg/mL) | > 100 | > 100 | > 100 | > 100 | MFC (Aspergillus niger): 73 µM (≈ 24.7 µg/mL); MIC (Aspergillus niger): 9 µM (≈ 3.04 µg/mL); EC50 [10]: > 100 mg/L; MCC [11]: > 100 µg/mL; EC50 (Punta Toro virus): 100 mg/L (≈ 296 µM) |
